Experimental data as given in ChEMBL document CHEMBL4270541, “Synthesis and antimicrobial evaluation of amino sugar-based naphthoquinones and isoquinoline-5,8-diones and their halogenated compounds” (Eur J Med Chem, 2018).
Converted amounts (≈) assume the structure as drawn. The source made the active and inactive calls. No cut-off for these calls is given here.

How the values were obtained:
Escherichia coli [1] = assay: Bactericidal activity against Escherichia coli INCQS 00033 ATCC 25922 incubated for 24 hrs followed by transfer of microbial suspension to agar plates and measured after 24 hrs post transfer by resazurin dye-based colorimetric analysis; assay type: functional; conditions: ATCC 25922 INCQS 00033, 24 h, read-out: MBC99.9
Summary of the method: (§1)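 For MBC, 10 µL from each clear MIC well was plated on agar and incubated 24 h at 37°C. MBC is the minimum concentration inhibiting 99.9% of growth. […] Triplicate.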

[2] = Hemolytic activity against human erythrocytes assessed as hemolysis at 200 ug/ml after 3 hrs by spectrophotometric analysis relative to control; assay type: ADME, cell-based, Erythrocyte; conditions: read-out: Activity
Summary of the method: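 Erythrocytes collected in citrate tubes, washed three times with PBS pH 7.4 by centrifugation and resuspended in PBS. Incubated with compounds at 200 µg/mL for 3 h at 37°C. Released hemoglobin was read in the supernatant at 545 nm against 1% Triton X-100 (complete lysis) and 1% DMSO (negative control). Below 10% hemolysis was taken as hemocompatible. Three independent experiments.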

[3] = test system: Staphylococcus epidermidis; assay: Antimicrobial activity against Staphylococcus epidermidis INCQS 00016 ATCC 12228 assessed as zone of inhibition at 5 mg/ml after 18 to 24 hrs by disc diffusion method; assay type: functional; conditions: ATCC 12228 INCQS 00016, read-out: IZ
Staphylococcus aureus [4] = assay: Antimicrobial activity against Staphylococcus aureus INCQS 00015 ATCC 25923 at 256 ug/ml after 24 hrs by microdilution assay; assay type: functional, organism-based
Staphylococcus simulans [5] = assay: Antimicrobial activity against Staphylococcus simulans INCQS 00254 ATCC 27851 assessed as zone of inhibition at 5 mg/ml after 18 to 24 hrs by disc diffusion method; assay type: functional; conditions: read-out: IZ
Staphylococcus simulans [6] = assay: Bactericidal activity against Staphylococcus simulans INCQS 00254 ATCC 27851 at 256 ug/ml incubated for 24 hrs followed by transfer of microbial suspension to agar plates and measured after 24 hrs post transfer by resazurin dye-based colorimetric analysis; assay type: functional, organism-based; summary of the method: as §1
Staphylococcus aureus [7] = assay: Antimicrobial activity against methicillin-resistant Staphylococcus aureus BMB9393 assessed as zone of inhibition at 5 mg/ml after 18 to 24 hrs by disc diffusion method; assay type: functional; conditions: read-out: IZ
Pseudomonas aeruginosa [8] = assay: Antimicrobial activity against Pseudomonas aeruginosa INCQS 00099 ATCC 27853 after 24 hrs by microdilution assay; assay type: functional; conditions: INCQS 00099 ATCC 27853, 24 h
Staphylococcus aureus [9] = assay: Antimicrobial activity against methicillin-resistant Staphylococcus aureus BMB9393 at 256 ug/ml after 24 hrs by microdilution assay; assay type: functional, organism-based
Staphylococcus aureus [10] = assay: Antimicrobial activity against Staphylococcus aureus INCQS 00015 ATCC 25923 assessed as zone of inhibition at 5 mg/ml after 18 to 24 hrs by disc diffusion method; assay type: functional; conditions: read-out: IZ
Escherichia coli [11] = assay: Ratio of MBC99.9 to MIC for Escherichia coli INCQS 00033 ATCC 25922; assay type: functional, ATCC 25922 INCQS 00033
Summary of the method: (§2)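 MBC/MIC ratio from the 24 h, 37°C microdilution MIC and the agar-plating MBC (99.9% growth inhibition). A ratio ≤2 was classed as bactericidal and ≥4 as bacteriostatic.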

Escherichia coli [12] = assay: Antimicrobial activity against Escherichia coli INCQS 00033 ATCC 25922 after 24 hrs by microdilution assay; assay type: functional; conditions: ATCC 25922 INCQS 00033, 24 h
Pseudomonas aeruginosa [13] = assay: Antimicrobial activity against Pseudomonas aeruginosa INCQS 00099 ATCC 27853 assessed as zone of inhibition at 5 mg/ml after 18 to 24 hrs by disc diffusion method; assay type: functional; conditions: read-out: IZ
Staphylococcus aureus [14] = assay: Bactericidal activity against Staphylococcus aureus INCQS 00015 ATCC 25923 at 256 ug/ml incubated for 24 hrs followed by transfer of microbial suspension to agar plates and measured after 24 hrs post transfer by resazurin dye-based colorimetric analysis; assay type: functional, organism-based; summary of the method: as §1
Staphylococcus simulans [15] = assay: Antimicrobial activity against Staphylococcus simulans INCQS 00254 ATCC 27851 at 256 ug/ml after 24 hrs by microdilution assay; assay type: functional, organism-based
Escherichia coli [16] = assay: Antimicrobial activity against Escherichia coli INCQS 00033 ATCC 25922 assessed as zone of inhibition at 5 mg/ml after 18 to 24 hrs by disc diffusion method; assay type: functional; conditions: ATCC 25922 INCQS 00033, read-out: IZ
[17] = test system: Staphylococcus epidermidis; assay: Bactericidal activity against Staphylococcus epidermidis INCQS 00016 ATCC 12228 at 256 ug/ml incubated for 24 hrs followed by transfer of microbial suspension to agar plates and measured after 24 hrs post transfer by resazurin dye-based colorimetric analysis; assay type: functional, organism-based; conditions: ATCC 12228 INCQS 00016; summary of the method: as §1
Pseudomonas aeruginosa [18] = assay: Bactericidal activity against Pseudomonas aeruginosa INCQS 00099 ATCC 27853 incubated for 24 hrs followed by transfer of microbial suspension to agar plates and measured after 24 hrs post transfer by resazurin dye-based colorimetric analysis; assay type: functional; conditions: INCQS 00099 ATCC 27853, 24 h, read-out: MBC99.9; summary of the method: as §1
Klebsiella pneumoniae = assay: Antimicrobial activity against Klebsiella pneumoniae INCQS 00083 ATCC 4352 assessed as zone of inhibition at 5 mg/ml after 18 to 24 hrs by disc diffusion method; assay type: functional; conditions: read-out: IZ
Proteus mirabilis = assay: Antimicrobial activity against Proteus mirabilis INCQS 00095 ATCC 15290 assessed as zone of inhibition at 5 mg/ml after 18 to 24 hrs by disc diffusion method; assay type: functional; conditions: read-out: IZ
Staphylococcus aureus [19] = assay: Bactericidal activity against methicillin-resistant Staphylococcus aureus BMB9393 at 256 ug/ml incubated for 24 hrs followed by transfer of microbial suspension to agar plates and measured after 24 hrs post transfer by resazurin dye-based colorimetric analysis; assay type: functional, organism-based
Summary of the method: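 From MIC wells with no visible growth, 10 µL is transferred to agar plates and incubated 24 h at 37°C. MBC is the minimum concentration inhibiting 99.9% of growth. […] Triplicate.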

Enterococcus faecalis = assay: Antimicrobial activity against Enterococcus faecalis INCQS 00234 ATCC 29212 assessed as zone of inhibition at 5 mg/ml after 18 to 24 hrs by disc diffusion method; assay type: functional; conditions: ATCC 29212 INCQS 00234, read-out: IZ
[20] = test system: Staphylococcus epidermidis; assay: Antimicrobial activity against Staphylococcus epidermidis INCQS 00016 ATCC 12228 at 256 ug/ml after 24 hrs by microdilution assay; assay type: functional, organism-based; conditions: ATCC 12228 INCQS 00016
Pseudomonas aeruginosa [21] = assay: Ratio of MBC99.9 to MIC for Pseudomonas aeruginosa INCQS 00099 ATCC 27853; assay type: functional; summary of the method: as §2

Structure (SMILES) | MBC (Escherichia coli [1]) [µg/mL] | hemolysis at 3 h, 200 ug/ml [2] [%] | zone of inhibition at 5000 µg/mL [3] [mm] | Activity (Staphylococcus aureus [4]) | zone of inhibition at 5000 µg/mL (Staphylococcus simulans [5]) [mm] | Activity (Staphylococcus simulans [6]) | zone of inhibition at 5000 µg/mL (Staphylococcus aureus [7]) [mm] | MIC (Pseudomonas aeruginosa [8]) [µg/mL] | Activity (Staphylococcus aureus [9]) | zone of inhibition at 5000 µg/mL (Staphylococcus aureus [10]) [mm] | Ratio (Escherichia coli [11]) | MIC (Escherichia coli [12]) [µg/mL] | zone of inhibition at 5000 µg/mL (Pseudomonas aeruginosa [13]) [mm] | Activity (Staphylococcus aureus [14]) | Activity (Staphylococcus simulans [15]) | zone of inhibition at 5000 µg/mL (Escherichia coli [16]) [mm] | Activity [17] | MBC (Pseudomonas aeruginosa [18]) [µg/mL] | zone of inhibition at 5000 µg/mL (Klebsiella pneumoniae) [mm] | zone of inhibition at 5000 µg/mL (Proteus mirabilis) [mm] | further results
CO[C@@H]1O[C@H](CNC2=C(Br)C(=O)c3ccccc3C2=O)[C@H]2OC(C)(C)O[C@@H]12 | 32 (≈ 73 µM) | < 10 | 10 | inactive | 8 | inactive | 0 | 64 (≈ 146 µM) | inactive | 8 | 1 | 32 (≈ 73 µM) | 13 | inactive | inactive | 16 | inactive | 34 (≈ 77.6 µM) | 0 | 0 | Activity (Staphylococcus aureus [19]): inactive; zone of inhibition at 5000 µg/mL (Enterococcus faecalis): 0 mm; Activity [20]: inactive; Ratio (Pseudomonas aeruginosa [21]): 1
COC(=O)c1c(C)nc(C)c2c1C(=O)C(Br)=C(NC[C@H]1O[C@@H](OC)[C@@H]3OC(C)(C)O[C@@H]31)C2=O | 8 (≈ 15.2 µM) | < 10 | 11 | inactive | 0 | inactive | 12 | 8 (≈ 15.2 µM) | inactive | 13 | 1 | 8 (≈ 15.2 µM) | 17 | inactive | inactive | 17 | inactive | 8 (≈ 15.2 µM) | 0 | 0 | Activity (Staphylococcus aureus [19]): inactive; zone of inhibition at 5000 µg/mL (Enterococcus faecalis): 0 mm; Activity [20]: inactive; Ratio (Pseudomonas aeruginosa [21]): 1
CO[C@@H]1O[C@H](CNC2=C(Cl)C(=O)c3ccccc3C2=O)[C@H]2OC(C)(C)O[C@@H]12 | 8 (≈ 20.3 µM) | < 10 | 9 | inactive | 7 | inactive | 0 | 32 (≈ 81.3 µM) | inactive | 0 | 1 | 8 (≈ 20.3 µM) | 9 | inactive | inactive | 10 | inactive | 32 (≈ 81.3 µM) | 0 | 0 | Activity (Staphylococcus aureus [19]): inactive; zone of inhibition at 5000 µg/mL (Enterococcus faecalis): 0 mm; Activity [20]: inactive
CC1(C)O[C@H]2O[C@H](CNC3=C(Br)C(=O)c4ccccc4C3=O)[C@H](O)[C@H]2O1 | 16 (≈ 37.7 µM) | < 10 | 10 | inactive | 9 | inactive | 0 | 16 (≈ 37.7 µM) | inactive | 8 | 1 | 16 (≈ 37.7 µM) | 16 | inactive | inactive | 12 | inactive | 16 (≈ 37.7 µM) | 0 | 0 | Activity (Staphylococcus aureus [19]): inactive; zone of inhibition at 5000 µg/mL (Enterococcus faecalis): 0 mm; Activity [20]: inactive; Ratio (Pseudomonas aeruginosa [21]): 1
CC1(C)O[C@H]2[C@@H](O1)[C@@H](CNC1=C(Cl)C(=O)c3ccccc3C1=O)O[C@@H]1OC(C)(C)O[C@@H]12 | 16 (≈ 35.6 µM) | < 10 | 8 | inactive | 0 | inactive | 0 | 32 (≈ 71.1 µM) | inactive | 9 | 1 | 16 (≈ 35.6 µM) | 13 | inactive | inactive | 12 | inactive | 32 (≈ 71.1 µM) | 0 | 0 | Activity (Staphylococcus aureus [19]): inactive; zone of inhibition at 5000 µg/mL (Enterococcus faecalis): 0 mm; Activity [20]: inactive; Ratio (Pseudomonas aeruginosa [21]): 1
CC1(C)O[C@H]2O[C@H](CNC3=C(Cl)C(=O)c4ccccc4C3=O)[C@H](O)[C@H]2O1 | 4 (≈ 10.5 µM) | 10.1 to 14.4 | 15 | inactive | 13 | inactive | 0 | 8 (≈ 21.1 µM) | inactive | 14 | 1 | 4 (≈ 10.5 µM) | 21 | inactive | inactive | 17 | inactive | 8 (≈ 21.1 µM) | 0 | 0 | Activity (Staphylococcus aureus [19]): inactive; zone of inhibition at 5000 µg/mL (Enterococcus faecalis): 0 mm; Activity [20]: inactive; Ratio (Pseudomonas aeruginosa [21]): 1
